Experimental findings from ChEMBL document CHEMBL4024777, “Discovery of LY3104607: A Potent and Selective G Protein-Coupled Receptor 40 (GPR40) Agonist with Optimized Pharmacokinetic Properties to Support Once Daily Oral Treatment in Patients with Type 2 Diabetes Mellitus” (J Med Chem, 2018) are described below.

The source made the active and inactive calls. No cut-off for these calls is given here. Some results are limits rather than exact numbers.

Data set [1] has as its target Free fatty acid receptor 1 (Rattus norvegicus) (UniProt Q8K3T4). As to the kind of experiment: Agonist activity at rat PK-tagged GPR40 expressed in human U2OS cells assessed as EA-tagged beta-arrestin recruitment after 90 mins in presence of 1 % heat inactivated FBS by beta-galactosidase reporter gene assay relative to untreated control. It counts as cell-based.
Data set [2] can be described thus: Protein binding in plasma (unknown origin) by equilibrium dialysis assay. It counts as ADME, cell-free. The conditions noted are these: read-out: PPB.
Data set [3] concerns the target T1, Peroxisome proliferator-activated receptor gamma (Homo sapiens) (UniProt P37231).
T1 sequence (whole entry): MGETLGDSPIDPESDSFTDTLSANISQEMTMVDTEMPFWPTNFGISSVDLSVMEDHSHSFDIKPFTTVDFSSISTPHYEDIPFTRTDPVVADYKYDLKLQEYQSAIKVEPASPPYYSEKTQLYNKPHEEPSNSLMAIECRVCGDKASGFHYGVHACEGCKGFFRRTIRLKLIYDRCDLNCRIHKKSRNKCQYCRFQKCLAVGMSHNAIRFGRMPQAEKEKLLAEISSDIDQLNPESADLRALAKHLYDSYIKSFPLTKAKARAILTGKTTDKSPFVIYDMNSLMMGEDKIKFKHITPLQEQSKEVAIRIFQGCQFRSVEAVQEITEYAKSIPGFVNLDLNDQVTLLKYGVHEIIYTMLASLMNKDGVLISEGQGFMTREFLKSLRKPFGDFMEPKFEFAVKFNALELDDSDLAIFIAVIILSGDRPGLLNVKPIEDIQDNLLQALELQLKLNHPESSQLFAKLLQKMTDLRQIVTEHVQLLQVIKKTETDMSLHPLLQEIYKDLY
As to the kind of experiment: Displacement of [3H]-agonist from human PPARgamma expressed in baculovirus infecetd Sf9 cells system up to 30 uM after 10 hrs in presence of DR2 by scintillation proximity assay. An outline of the steps:
(§1)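 PPAR alpha, delta and gamma binding and functional activity were each tested at concentrations up to 30 µM.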

In data set [4] the target is T2, Free fatty acid receptor 1 (Homo sapiens, UniProt O14842). Briefly: Competitive displacement of [3H]-TAK-875 from full length human recombinant GPR40 expressed in HEK293 cell membranes after 2 hrs by scintillation counting. An outline of the steps: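 Binding was measured as competitive inhibition of [3H]-TAK875 (fasiglifam) binding to membranes from cells overexpressing recombinant human GPR40. Ki is reported with SEM and n.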

Data set [5] addresses T2, Free fatty acid receptor 1. Briefly: Agonist activity at human GPR40 receptor expressed in HEK293 cells assessed as increase in intracellular calcium flux after 2.5 hrs measured over 3 mins in presence of 0.1% serum albumin by calcium 4 dye-based FLIPR assay. It counts as functional, cell-based.
Another data set deals with 3T3-L1. As to the kind of experiment: Induction of adipogenesis in mouse 3T3L1 cells. It counts as functional, cell-based. In short, it runs like this:
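Adipogenesis was assessed in 3T3-L1 cells.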

The target of data set [6] is T3, Peroxisome proliferator-activated receptor alpha (Homo sapiens) (UniProt Q07869).
T3 sequence (whole entry): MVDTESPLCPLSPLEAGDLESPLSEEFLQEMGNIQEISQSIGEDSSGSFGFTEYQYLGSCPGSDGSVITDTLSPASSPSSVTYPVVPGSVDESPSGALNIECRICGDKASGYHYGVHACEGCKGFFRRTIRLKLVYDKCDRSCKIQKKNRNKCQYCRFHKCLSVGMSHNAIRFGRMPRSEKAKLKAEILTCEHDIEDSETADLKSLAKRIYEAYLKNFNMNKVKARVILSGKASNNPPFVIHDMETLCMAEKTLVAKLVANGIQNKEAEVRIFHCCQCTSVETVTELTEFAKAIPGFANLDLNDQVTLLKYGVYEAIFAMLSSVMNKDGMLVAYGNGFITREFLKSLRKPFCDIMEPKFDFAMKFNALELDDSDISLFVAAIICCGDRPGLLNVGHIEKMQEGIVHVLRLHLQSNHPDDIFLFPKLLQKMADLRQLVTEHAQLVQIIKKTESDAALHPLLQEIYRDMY
Briefly: Agonist activity at GAL4-fused human PPARalpha expressed in African green monkey CV1 cells up to 30 uM after 24 hrs by luciferase reporter gene assay. It counts as cell-based. In short, it runs like this: as §1

In data set [7] the target is T2, Free fatty acid receptor 1. Briefly: Agonist activity at human GPR40 receptor expressed in HEK293 cells assessed as increase in intracellular calcium flux after 2.5 hrs measured over 3 mins by calcium 4 dye-based FLIPR assay relative to linoleic acid. It counts as functional, cell-based. Also noted: Activity: concentration or dose not given beside the values. An outline of the steps: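 Human GPR40 calcium flux was read on FLIPR. Percent stimulation is expressed against the response to 100 uM linoleic acid.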

Data set [8] addresses T4, Peroxisome proliferator-activated receptor delta (Homo sapiens) (UniProt Q03181).
T4 sequence (whole entry): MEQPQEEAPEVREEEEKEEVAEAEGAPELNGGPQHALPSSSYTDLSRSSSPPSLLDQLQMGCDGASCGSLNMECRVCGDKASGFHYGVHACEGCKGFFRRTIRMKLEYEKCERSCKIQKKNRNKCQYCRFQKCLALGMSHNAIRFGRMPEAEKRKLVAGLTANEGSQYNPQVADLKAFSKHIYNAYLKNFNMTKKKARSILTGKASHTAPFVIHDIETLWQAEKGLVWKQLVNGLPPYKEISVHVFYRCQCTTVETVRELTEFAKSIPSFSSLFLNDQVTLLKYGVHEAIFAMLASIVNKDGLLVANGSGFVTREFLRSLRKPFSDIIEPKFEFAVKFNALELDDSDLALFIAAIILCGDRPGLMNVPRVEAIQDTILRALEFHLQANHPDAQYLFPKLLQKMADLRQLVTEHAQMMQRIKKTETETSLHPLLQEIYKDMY
Briefly: Agonist activity at GAL4-fused human PPARdelta expressed in African green monkey CV1 cells up to 30 uM after 24 hrs by luciferase reporter gene assay. It counts as cell-based. An outline of the steps:
as §1

The target of data set [9] is T4, Peroxisome proliferator-activated receptor delta (Homo sapiens). Briefly: Displacement of [3H]-agonist from human PPARdelta expressed in baculovirus infecetd Sf9 cells system up to 30 uM after 10 hrs in presence of DR2 by scintillation proximity assay. In short, it runs like this: as §1
The target in data set [10] is T2, Free fatty acid receptor 1. As to the kind of experiment: Agonist activity at human GPR40 receptor expressed in HEK293 cells assessed as increase in intracellular calcium flux after 2.5 hrs measured over 3 mins by calcium 4 dye-based FLIPR assay. It counts as functional, cell-based. In short, it runs like this:
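Calcium flux was read by FLIPR in cells carrying recombinant human GPR40. Percent stimulation is relative to the response to 100 µM linoleic acid. EC50 is reported with SEM and n.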

Data set [11] addresses Free fatty acid receptor 1 (Rattus norvegicus, UniProt Q8K3T4). As to the kind of experiment: Agonist activity at rat PK-tagged GPR40 expressed in human U2OS cells assessed as EA-tagged beta-arrestin recruitment after 90 mins in presence of 1 % heat inactivated FBS by beta-galactosidase reporter gene assay. It counts as cell-based. An outline of the steps: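 β-Arrestin recruitment used rat GPR40 in the presence of 1% FBS. EC50 and % maximal stimulation are reported with SEM and n.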

For data set [12], the target named is T2, Free fatty acid receptor 1. As to the kind of experiment: Agonist activity at human PK-tagged GPR40 expressed in HEK293 cells assessed as EA-tagged beta-arrestin recruitment after 90 mins in presence of 1 % heat inactivated FBS by beta-galactosidase reporter gene assay. It counts as cell-based.
Data set [13] has as its target T1, Peroxisome proliferator-activated receptor gamma (Homo sapiens). As to the kind of experiment: Agonist activity at […] human PPARgamma expressed in African green monkey CV1 cells up to 30 uM after 24 hrs by luciferase reporter gene assay. It counts as cell-based. In short, it runs like this: as §1
In data set [14] the target is T3, Peroxisome proliferator-activated receptor alpha (Homo sapiens). Briefly: Displacement of [3H]-agonist from human PPARalpha expressed in baculovirus infecetd Sf9 cells system up to 30 uM after 10 hrs in presence of DR2 by scintillation proximity assay. In short, it runs like this:
as §1

Data set [15] deals with T2, Free fatty acid receptor 1. As to the kind of experiment: Agonist activity at human PK-tagged GPR40 expressed in HEK293 cells assessed as EA-tagged beta-arrestin recruitment after 90 mins in presence of 1 % heat inactivated FBS by beta-galactosidase reporter gene assay relative to untreated control. It counts as cell-based.

Chain of Free fatty acid receptor 1 (Rattus norvegicus, UniProt Q8K3T4) (Q8K3T4 whole entry): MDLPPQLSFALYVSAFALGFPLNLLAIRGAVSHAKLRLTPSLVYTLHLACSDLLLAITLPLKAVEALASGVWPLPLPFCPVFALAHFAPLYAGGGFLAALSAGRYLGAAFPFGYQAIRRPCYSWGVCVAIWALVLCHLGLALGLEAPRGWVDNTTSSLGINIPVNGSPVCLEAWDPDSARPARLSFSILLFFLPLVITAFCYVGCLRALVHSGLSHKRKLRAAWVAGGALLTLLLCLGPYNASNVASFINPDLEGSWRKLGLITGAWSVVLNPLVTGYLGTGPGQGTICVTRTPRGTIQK
Chain of Free fatty acid receptor 1 (Rattus norvegicus) (Q8K3T4 whole entry): as above
T2 sequence (O14842 whole entry): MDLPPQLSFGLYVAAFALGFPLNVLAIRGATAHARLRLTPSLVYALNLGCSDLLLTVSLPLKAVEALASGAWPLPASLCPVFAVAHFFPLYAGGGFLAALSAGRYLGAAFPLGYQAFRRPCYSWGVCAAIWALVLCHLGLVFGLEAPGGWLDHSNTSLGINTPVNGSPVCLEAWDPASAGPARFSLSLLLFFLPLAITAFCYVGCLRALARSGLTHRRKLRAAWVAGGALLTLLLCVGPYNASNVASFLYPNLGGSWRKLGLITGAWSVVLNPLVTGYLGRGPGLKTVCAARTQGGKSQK

With `CC#C[C@@H](CC(=O)O)c1ccc(OCc2ccc3nc(-c4ccc(OC(F)F)cc4)nn3c2)cc1`, the %max stood at 142% in data set [1] and 127% in [15]. Besides, the fraction unbound in data set [2] was under 0.01. Also, the outcome (in data set [3]; with 3T3-L1; in [6]; in [8]; in data set [9]; in [13]) was inactive. The result in [14] was inactive. Further, in data set [4], the inhibitory constant (Ki) was found to be 60 nM. Besides, the result in [5] was Active. In data set [7], the Activity was 64%. The EC50 in data set [10] was determined as 1 nM; in [11], 98 nM; in data set [12] it was 166 nM.
For the molecule `CC#C[C@@H](CC(=O)O)c1ccc(OCc2ccc3nc(-c4ccc(C#N)cc4)nn3c2)cc1`, the %max in [1] came to 125%; in data set [15], 124%. For the same molecule, the fraction unbound in [2] was under 0.01. In addition, the result (in data set [3]; in the data set on 3T3-L1; in data set [6]; in data set [8]; in data set [9]; in data set [13]) was inactive. The outcome in data set [14] was inactive. The Ki in data set [4] was determined as 35 nM. The result in [5] was Active. Moreover, the Activity in data set [7] is 65%. The EC50 in data set [10] amounted to 9 nM; in data set [11], 216 nM; in data set [12] it was 443 nM.
Turning to `CC#C[C@@H](CC(=O)O)c1ccc(OCc2ccc3nc(-c4ccc(OCCOC)cc4)nn3c2)cc1`, the figures for the %max in [1] and in [15] were 133% and 121%, respectively. The fraction unbound in [2] is under 0.01. Also, the outcome (in data set [3]; with 3T3-L1; in data set [6]; in data set [8]; in [9]; in [13]) was inactive. In addition, the outcome in data set [14] was inactive. Besides, the Ki in data set [4] came to 102 nM. Further, the result in data set [5] was Active. Also, in [7], the Activity is 74%. Further, the half-maximal effective concentration (EC50) in data set [10] stood at 16 nM; in data set [11] it was 562 nM; in data set [12], 681 nM.
`CC#C[C@@H](CC(=O)O)c1ccc(OCc2ccc3nc(-c4ccc(C(C)C)cc4)nn3c2)cc1`: the figures for the %max in [1] and in data set [15] were 123% and 154%, respectively. Moreover, the fraction unbound in [2] was under 0.01. Moreover, the result (in [3]; in the data set on 3T3-L1; in [6]; in data set [8]; in [9]; in data set [13]) was inactive. The outcome in data set [14] was inactive. In addition, the Ki in [4] is 32 nM. The result in data set [5] was Active. In addition, the Activity in data set [7] came to 65%. Moreover, the EC50 in data set [10] was 2 nM; in data set [11], 30 nM; in data set [12] it was 67 nM.
For `CC#C[C@@H](CC(=O)O)c1ccc(OCc2ccc3nc(-c4ccc(OCCC(C)(C)O)cc4)nn3c2)cc1`, the %max in data set [1] was 121%; in data set [15] it was 132%. In data set [2], the fraction unbound is under 0.01. Also, the outcome (in data set [3]; in the data set on 3T3-L1; in data set [6]; in data set [8]; in data set [9]; in [13]) was inactive. Further, in data set [14], the result was inactive. The Ki in data set [4] came out at 37 nM. In [5], the result was Active. Besides, the Activity in data set [7] amounted to 89%. The EC50 in data set [10] came out at 72 nM; in data set [11], 68 nM; in [12], 301 nM.
As to `CC#C[C@@H](CC(=O)O)c1ccc(OCc2ccc3nc(-c4c(C)cc(OCCCS(C)(=O)=O)cc4C)nn3c2)cc1`, the %max in data set [1] came to 140%; in data set [15], 114%. The fraction unbound in data set [2] was under 0.01. In addition, the result (in data set [3]; with 3T3-L1; in data set [6]; in data set [8]; in data set [9]; in [13]) was inactive. The outcome in data set [14] was inactive. Besides, the Ki in data set [4] came out at 63 nM. The outcome in [5] was Active. Further, in data set [7], the Activity turned out to be 71%. Besides, the EC50 in data set [10] turned out to be 117 nM; in [11] it was 95 nM; in data set [12], 1490 nM.
